Experimental data from paper PMC11865470 (Communications Biology, 2025).

Assays:
Format in all cases: cell-based
[1] = target: Otop1 channels (Mus musculus, UniProt Q80VM9); test: patch-clamp, pH 8.5-evoked Otop1 currents with preincubated HIMOP; conditions: 10 μM, preincubated at pH 7.4 for 2 min; 0 mV
Procedure, shortened: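 Mouse Otop1 was expressed with EGFP in PAC-knockout HEK293T cells and whole-cell recorded with Cs-aspartate pipette solution (pH 7.3). Test compound was preincubated with cells at pH 7.4 (NMDG-Cl bath, 10 mM HEPES) for 2 min, then pH 8.5 stimulus applied (NMDG-Cl bath, 10 mM Tris).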

[2] = target: T1, mouse Otop1 (mOtop1) channels (Mus musculus, UniProt Q80VM9); conditions: 10 μM MFaN; pH 5.5
T1 sequence (Q80VM9 1-600): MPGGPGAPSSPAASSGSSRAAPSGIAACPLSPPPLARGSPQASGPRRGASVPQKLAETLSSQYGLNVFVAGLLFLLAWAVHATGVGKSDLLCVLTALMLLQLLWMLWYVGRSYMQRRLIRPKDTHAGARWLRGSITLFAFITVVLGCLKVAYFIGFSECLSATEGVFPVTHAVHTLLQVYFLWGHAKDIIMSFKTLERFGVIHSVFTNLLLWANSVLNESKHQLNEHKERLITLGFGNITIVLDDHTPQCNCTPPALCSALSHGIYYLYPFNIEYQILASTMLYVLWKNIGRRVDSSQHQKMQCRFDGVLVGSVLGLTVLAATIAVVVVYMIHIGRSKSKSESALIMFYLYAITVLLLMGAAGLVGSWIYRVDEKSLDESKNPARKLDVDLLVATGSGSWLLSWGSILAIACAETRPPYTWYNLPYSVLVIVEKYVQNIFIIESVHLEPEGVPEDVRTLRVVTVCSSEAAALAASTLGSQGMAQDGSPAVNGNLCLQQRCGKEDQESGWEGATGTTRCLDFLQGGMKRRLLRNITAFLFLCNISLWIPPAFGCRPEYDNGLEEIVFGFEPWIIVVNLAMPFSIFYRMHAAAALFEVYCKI

[3] = target: T1, mouse Otop1 (mOtop1) channels; test: activation time constant; conditions: 10 μM; before or concurrently with pH 5.5 stimulus
[4] = target: T1, mouse Otop1 (mOtop1) channels; test: reversal potential; conditions: 10 μM; pH 5.5; bath NMDG+, Na+, K+ or Cs+
[5] = target: mOtop1 E229A (Mus musculus, UniProt Q80VM9, E229A); test: patch-clamp, mOtop1 mutant; conditions: 10 μM; pH 5.5
Procedure, shortened: (§1)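 Alanine-substituted mOtop1 mutants were co-transfected (2.5 μg channel plus 0.5 μg EGFP plasmid, Lipofectamine 2000) into PAC-knockout HEK293T cells. Whole-cell recording 16–24 h after seeding on PLL coverslips. Pipette (mM): 120 Cs-aspartate, 15 CsCl, 2 Mg-ATP, 5 EGTA, 2.4 CaCl2, 10 HEPES, pH 7.3. Bath (mM): 160 NMDG-Cl, 2 CaCl2, 10 MES, pH 5.5, with 10 μM test compound. Response compared with wild-type mOtop1.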

[6] = target: mOtop1 T233A (Mus musculus, UniProt Q80VM9, T233A); test: patch-clamp, mOtop1 mutant; conditions: 10 μM; pH 5.5
Procedure, shortened: as §1

[7] = target: mOtop1 I239A (Mus musculus, UniProt Q80VM9, I239A); test: patch-clamp, mOtop1 mutant; conditions: 10 μM; pH 5.5
Procedure, shortened: as §1

[8] = target: mOtop1 T240A (Mus musculus, UniProt Q80VM9, T240A); test: patch-clamp, mOtop1 mutant; conditions: 10 μM; pH 5.5
Procedure, shortened: as §1

[9] = target: mOtop1 I241A (Mus musculus, UniProt Q80VM9, I241A); test: patch-clamp, mOtop1 mutant; conditions: 10 μM; pH 5.5
Procedure, shortened: as §1

[10] = target: mOtop1 L243A (Mus musculus, UniProt Q80VM9, L243A); test: patch-clamp, mOtop1 mutant; conditions: 10 μM; pH 5.5
Procedure, shortened: as §1

[11] = target: mOtop1 D244A (Mus musculus, UniProt Q80VM9, D244A); test: patch-clamp, mOtop1 mutant; conditions: 10 μM; pH 5.5
Procedure, shortened: as §1

[12] = target: mOtop1 D245A (Mus musculus, UniProt Q80VM9, D245A); test: patch-clamp, mOtop1 mutant; conditions: 10 μM; pH 5.5
Procedure, shortened: as §1

[13] = target: mOtop1 H246A (Mus musculus, UniProt Q80VM9, H246A); test: patch-clamp, mOtop1 mutant; conditions: 10 μM; pH 5.5
Procedure, shortened: as §1

[14] = target: mOtop1 R554N (Mus musculus, UniProt Q80VM9, R554N); test: patch-clamp, mOtop1 mutant; conditions: Fig 5G, H
[15] = target: mOtop1 R554Q (Mus musculus, UniProt Q80VM9, R554Q); test: patch-clamp, mOtop1 mutant; conditions: Fig 5G, H
[16] = target: mOtop1 R554C (Mus musculus, UniProt Q80VM9, R554C); test: patch-clamp, mOtop1 mutant; conditions: Fig 5G, H
[17] = target: mOtop1 R554K (Mus musculus, UniProt Q80VM9, R554K); test: patch-clamp, mOtop1 mutant; conditions: Fig 5G, H
[18] = target: mOtop1 R554H (Mus musculus, UniProt Q80VM9, R554H); test: patch-clamp, mOtop1 mutant; conditions: Fig 5G, H
Sequence of mOtop1 R554H (Q80VM9 whole entry R554H): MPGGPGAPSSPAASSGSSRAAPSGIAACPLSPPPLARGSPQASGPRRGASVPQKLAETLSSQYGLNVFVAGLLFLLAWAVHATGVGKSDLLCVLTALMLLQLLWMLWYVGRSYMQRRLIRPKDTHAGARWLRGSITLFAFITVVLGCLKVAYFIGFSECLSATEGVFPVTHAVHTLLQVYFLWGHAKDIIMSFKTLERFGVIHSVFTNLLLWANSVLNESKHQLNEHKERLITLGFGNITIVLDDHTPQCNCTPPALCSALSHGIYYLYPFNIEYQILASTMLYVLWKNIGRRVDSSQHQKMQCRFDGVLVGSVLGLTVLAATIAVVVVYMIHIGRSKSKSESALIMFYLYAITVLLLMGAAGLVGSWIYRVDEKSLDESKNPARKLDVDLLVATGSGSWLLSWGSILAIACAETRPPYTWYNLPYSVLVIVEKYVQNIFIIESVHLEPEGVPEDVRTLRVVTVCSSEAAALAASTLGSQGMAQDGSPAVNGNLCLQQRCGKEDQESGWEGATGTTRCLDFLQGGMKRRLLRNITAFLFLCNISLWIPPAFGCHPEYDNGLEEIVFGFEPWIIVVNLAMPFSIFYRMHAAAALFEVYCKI

Sequence of mOtop1 T233A (Q80VM9 whole entry T233A): as the sequence (Q80VM9 whole entry R554H) above, with T233A, H554R counted along it
Sequence of mOtop1 D245A (Q80VM9 whole entry D245A): as the sequence (Q80VM9 whole entry R554H) above, with D245A, H554R counted along it
Sequence of mOtop1 R554C (Q80VM9 whole entry R554C): as the sequence (Q80VM9 whole entry R554H) above, with H554C counted along it
Sequence of mOtop1 H246A (Q80VM9 whole entry H246A): as the sequence (Q80VM9 whole entry R554H) above, with H246A, H554R counted along it
Sequence of mOtop1 I239A (Q80VM9 whole entry I239A): as the sequence (Q80VM9 whole entry R554H) above, with I239A, H554R counted along it
Sequence of mOtop1 R554N (Q80VM9 whole entry R554N): as the sequence (Q80VM9 whole entry R554H) above, with H554N counted along it
Sequence of mOtop1 D244A (Q80VM9 whole entry D244A): as the sequence (Q80VM9 whole entry R554H) above, with D244A, H554R counted along it
Sequence of mOtop1 R554Q (Q80VM9 whole entry R554Q): as the sequence (Q80VM9 whole entry R554H) above, with H554Q counted along it
Sequence of mOtop1 I241A (Q80VM9 whole entry I241A): as the sequence (Q80VM9 whole entry R554H) above, with I241A, H554R counted along it
Sequence of mOtop1 E229A (Q80VM9 whole entry E229A): as the sequence (Q80VM9 whole entry R554H) above, with E229A, H554R counted along it
Sequence of mOtop1 T240A (Q80VM9 whole entry T240A): as the sequence (Q80VM9 whole entry R554H) above, with T240A, H554R counted along it
Sequence of mOtop1 L243A (Q80VM9 whole entry L243A): as the sequence (Q80VM9 whole entry R554H) above, with L243A, H554R counted along it
Sequence of mOtop1 R554K (Q80VM9 whole entry R554K): as the sequence (Q80VM9 whole entry R554H) above, with H554K counted along it

| Structure (SMILES) | effect on pH 8.5-evoked Otop1 currents [1] | effect on inhibition of mOtop1 by Zn2+ [2] | effect on the activation rate of mOtop1 channels [3] | effect on Vrev of the mOtop1 channel [4] | response of mutant to MFaN compared to wild-type mOtop1 [5] | response of mutant to MFaN compared to wild-type mOtop1 [6] | response of mutant to MFaN compared to wild-type mOtop1 [7] | response of mutant to MFaN compared to wild-type mOtop1 [8] | response of mutant to MFaN compared to wild-type mOtop1 [9] | response of mutant to MFaN compared to wild-type mOtop1 [10] | response of mutant to MFaN compared to wild-type mOtop1 [11] | response of mutant to MFaN compared to wild-type mOtop1 [12] | response of mutant to MFaN compared to wild-type mOtop1 [13] | effect of mutation on MFaN's potentiation effect vs WT mOtop1 [14] | effect of mutation on MFaN's potentiation effect vs WT mOtop1 [15] | effect of mutation on MFaN's potentiation effect vs WT mOtop1 [16] | effect of mutation on MFaN's potentiation effect vs WT mOtop1 [17] | effect of mutation on MFaN's potentiation effect vs WT mOtop1 [18] |
| --- | --- | --- | --- | --- | --- | --- | --- | --- | --- | --- | --- | --- | --- | --- | --- | --- | --- | --- |
| CC(C)c1noc2ncc(C(=O)c3ccccc3O)cc12 [HIMOP, (2-hydroxyphenyl)-(3-propan-2-yl-5-isoxazolo[5,4-b]pyridinyl)methanone] | significantly enhanced |  |  |  |  |  |  |  |  |  |  |  |  |  |  |  |  |  |
| Cc1ccc(C(=O)Nc2ccc3ccccc3c2)o1 [MFaN, 5-methyl-N-2-naphthyl-2-furamide] |  | without affecting | had no effect | did not change | significantly enhanced | markedly reduced | markedly reduced | markedly reduced | markedly reduced | significantly enhanced | markedly reduced | significantly enhanced | significantly enhanced | eliminated | eliminated | eliminated | did not affect | reduced |
